Test results taken from publication PMC6128401 (Molecular pharmaceutics, 2017).

What was measured:
[1] = target: T1, A431-CCK2R cell line expressing the human CCK2R (Homo sapiens, UniProt P32239); experiment: Cell uptake; assay type: cell-based; settings: A431-CCK2R cells, 2 h incubation, 0.4 nM
T1 sequence (P32239 1-447): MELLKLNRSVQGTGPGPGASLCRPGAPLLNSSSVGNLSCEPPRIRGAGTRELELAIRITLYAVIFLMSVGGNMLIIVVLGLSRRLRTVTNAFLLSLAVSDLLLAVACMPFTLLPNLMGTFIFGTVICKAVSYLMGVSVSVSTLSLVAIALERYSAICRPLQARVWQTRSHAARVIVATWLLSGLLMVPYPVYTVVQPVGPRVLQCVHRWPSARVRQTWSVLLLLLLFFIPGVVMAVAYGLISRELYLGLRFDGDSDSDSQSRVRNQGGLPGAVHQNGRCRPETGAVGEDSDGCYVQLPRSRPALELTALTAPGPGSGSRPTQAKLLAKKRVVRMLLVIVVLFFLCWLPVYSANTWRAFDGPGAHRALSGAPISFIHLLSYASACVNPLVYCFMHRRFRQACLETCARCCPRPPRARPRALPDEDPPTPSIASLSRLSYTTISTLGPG
Outline: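 A431-CCK2R and A431-mock cells were cultured in DMEM with 10% FBS, penicillin/streptomycin/L-glutamine at 37°C, 5% CO₂. They were seeded at 1.0×10⁶ cells/well and grown 48 h to confluency. Peptides were labelled with ¹⁷⁷LuCl₃ (~50 GBq/µmol) in ascorbate buffer pH 5 with gentisic acid and L-Met, 80°C. Triplicate wells received ~100,000 cpm (0.4 nM) for 2 h. The internalized fraction was gamma-counted as % of total added.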

[2] = Chemical stability in phosphate buffered saline; assay type: physicochemical; settings: PBS at RT, up to/after 4 h incubation
Outline: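 ¹⁷⁷Lu-labelled peptide (120 pmol/mL) was kept in phosphate buffered saline at room temperature. Aliquots were taken at intervals up to […] and analysed by HPLC for percentage intact radiopeptide relative to post-labelling radiochemical purity.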

[3] = Stability against enzymatic degradation in human serum; assay type: in vitro ADME
Outline: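 The ¹⁷⁷Lu-labelled peptide was incubated in human serum at 37°C and sampled at time points up to 24 h. Proteins were precipitated with acetonitrile (1:1.5) and centrifuged; supernatant was diluted 1:1 with water before HPLC for intact radiopeptide. Half-life came from first-order exponential decay fitting.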

[4] = assay type: physicochemical
Outline: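 Labelling used ~2 GBq ¹⁷⁷LuCl₃ in 1 mL dilute HCl, heated at 80°C for 15-25 min. Kits were stored up to 6 months; labelled product was held up to 48 h at room temperature or −20°C. Radiochemical purity was measured by RP-HPLC.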

A431-CCK2R xenografts [5] = experiment: Biodistribution: uptake in receptor-positive tumour xenograft; assay type: in vivo, BALB/c nude mice; settings: 30 min p.i.
Outline: (§1)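 Female and male BALB/c nude mice, 5-6 weeks old, carried A431-CCK2R and A431-mock xenografts in opposite flanks (2×10⁶ cells each). Tumours grew for ~14 days to ~0.2 g. Kit-prepared ¹⁷⁷Lu-peptide, 1 MBq (20 pmol; 50 GBq/µmol), was injected into the tail vein. Groups of five were killed at 30 min, 4 h, 1 d, 2 d, 3 d and 7 d; dissected tissues were gamma-counted and expressed as % IA/g.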

[6] = Biodistribution: uptake in normal organs and tissues; assay type: in vivo, BALB/c nude mice; settings: 30 min p.i.
Outline: as §1

A431-CCK2R xenografts [7] = experiment: Experimental radionuclide therapy, receptor-positive tumour growth; assay type: in vivo, BALB/c nude mice; settings: for mean SGR A431-CCK2R: single i.v. treatment; for TVDT increase by a factor in comparison to the control group: A431-CCK2R tumours
A431-mock xenografts = experiment: Experimental radionuclide therapy, receptor-negative tumour growth; assay type: in vivo, BALB/c nude mice; settings: for mean SGR A431-mock: single i.v. treatment
[8] = Medullary toxicity: white blood cell and platelet counts; assay type: in vivo, BALB/c nude mice
Outline: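 Double-xenografted nude mice were dosed as in the therapy study (saline, 15 or 30 MBq i.v.), n=5. Weekly, 0.1 mL venous blood was drawn from the superficial temporal vein by lancet, up to eight samples per animal. White blood cells and platelets were counted on an automatic haematology analyser. Counts were expressed relative to basal values (week −2 = inoculation; week 0 = treatment).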

[9] = Renal toxicity: creatinine and urea in serum; assay type: in vivo, BALB/c nude mice
Outline: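 The same treated double-xenografted nude mice (saline, 15 or 30 MBq i.v.; n=5) gave weekly venous blood samples. Serum creatinine and urea were measured with specific kits on a semiautomatic biochemical analyser. Values were compared between treated and control groups over weeks from cell inoculation (week −2) onward.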

[10] = 15 MBq, one week after treatment
[11] = 15 MBq group, week 0 (week of treatment)
[12] = 15 MBq group, week -2 (cell inoculation)
[13] = 30 MBq group, week 0 (week of treatment)
[14] = 30 MBq group, week -2 (cell inoculation)

CSCC[C@H](NC(=O)[C@H](Cc1c[nH]c2ccccc12)NC(=O)[C@H]1CCCCNC(=O)[C@H](NC(=O)CN2CCN(CC(=O)O)CCN(CC(=O)O)CCN(CC(=O)O)CC2)CCC(=O)N[C@@H](C)C(=O)N[C@@H](Cc2ccc(O)cc2)C(=O)N1)C(=O)N[C@@H](CC(=O)O)C(=O)N[C@@H](Cc1ccccc1)C(N)=O [^177Lu-DOTA-cyclo-MG1, metal not drawn]
internalized radioligand fraction (% of total) [1]: 15.2±2.6% | RCP during incubation in PBS [2]: 86% | half-life [3]: 1810 min | improvement of RCP by freezer storage ([4]; -20°C versus RT): ~ 10% | degree of Met-oxidation ([4]; during storage of the kits): 3.8-6.1% | mean RCP for the different time points after storage of the kits ([4]; kit storage up to 6 months, n=4): 89.4±7.9% | RCP after preparation ([4]; kit-prepared, directly after preparation): 93.3±1.6% | RCP at 24 h after preparation ([4]; stored at RT): 89.8±2.8% | RCP up to 4 h after preparation ([4]; stored at RT): > 92% | maximal tumour uptake (A431-CCK2R xenografts [5]): 5.18 % IA/g | kidney uptake, maximal value [6]: 1.75 % IA/g | mean SGR A431-CCK2R (A431-CCK2R xenografts [7]; 15 MBq group (0.6 nmol)): 0.046±0.002 | mean SGR A431-CCK2R (A431-CCK2R xenografts [7]; 30 MBq group (1.2 nmol)): 0.031±0.006 | TVDT increase by a factor in comparison to the control group (A431-CCK2R xenografts [7]; high activity group (30 MBq)): 2.6 | TVDT increase by a factor in comparison to the control group (A431-CCK2R xenografts [7]; low activity group (15 MBq)): 1.8 | mean SGR A431-mock (A431-mock xenografts; 15 MBq group (0.6 nmol)): 0.065±0.006 | mean SGR A431-mock (A431-mock xenografts; 30 MBq group (1.2 nmol)): 0.051±0.006 | TVDT increase by a factor in comparison to the control group (A431-mock xenografts; A431-mock tumours, high activity group (30 MBq)): 1.5 | reduction in PLT counts compared to the basal value [8, 10]: 51.2-52.8% | reduction in WBC counts compared to the basal value [8, 10]: 37.8-40.8% | PLT value ([8]; 15 MBq, week 2 after treatment, reference 558-1,454): 531±26 ×10^9/L | decline of PLT value compared to the basal value ([8]; 30 MBq, after treatment): 44.8-58.0% | reduction of WBC value compared to the basal value ([8]; 30 MBq, week 1 after treatment): 67.2-70.9% | PLT value below the reference values ([8]; 30 MBq, week 1 and 2 after treatment): 486-530 ×10^9/L | WBC value below the lower reference limit ([8]; 30 MBq, week 1 and 2 after treatment, reference 3.11-13.04): 2.17-2.94 ×10^9/L | Creatinine (reference value 0.1-0.5) [9, 11]: 0.3 ± 0.2 mg/dL | Urea (reference value 17-38) [9, 11]: 26 ± 2 mmol/L | Creatinine (reference value 0.1-0.5) ([9]; 15 MBq group, week 1): 0.2 ± 0.1 mg/dL | Urea (reference value 17-38) ([9]; 15 MBq group, week 1): 32 ± 3 mmol/L | Creatinine (reference value 0.1-0.5) ([9]; 15 MBq group, week 2): 0.3 ± 0.1 mg/dL | Urea (reference value 17-38) ([9]; 15 MBq group, week 2): 33 ± 2 mmol/L | Creatinine (reference value 0.1-0.5) ([9]; 15 MBq group, week 3): 0.3 ± 0.2 mg/dL | Creatinine (reference value 0.1-0.5) ([9]; 15 MBq group, week 4): 0.5 ± 0.1 mg/dL | Creatinine (reference value 0.1-0.5) ([9]; 15 MBq group, week 5): 0.7 mg/dL | Creatinine (reference value 0.1-0.5) ([9]; 15 MBq group, week -1): 0.2 ± 0.1 mg/dL | Urea (reference value 17-38) ([9]; 15 MBq group, week -1): 33 ± 4 mmol/L | Creatinine (reference value 0.1-0.5) [9, 12]: 0.2 ± 0.1 mg/dL | Urea (reference value 17-38) [9, 12]: 31 ± 3 mmol/L | urea above the upper limit of the reference value ([9]; 15 MBq, beginning from week 3 after treatment): 39 to 48 mmol/L | Creatinine (reference value 0.1-0.5) [9, 13]: 0.3 ± 0.2 mg/dL | Urea (reference value 17-38) [9, 13]: 32 ± 5 mmol/L | Creatinine (reference value 0.1-0.5) ([9]; 30 MBq group, week 1): 0.3 ± 0.1 mg/dL | Urea (reference value 17-38) ([9]; 30 MBq group, week 1): 29 ± 4 mmol/L | Creatinine (reference value 0.1-0.5) ([9]; 30 MBq group, week 2): 0.2 ± 0.1 mg/dL | Creatinine (reference value 0.1-0.5) ([9]; 30 MBq group, week 3): 0.5 ± 0.2 mg/dL | Creatinine (reference value 0.1-0.5) ([9]; 30 MBq group, week -1): 0.2 ± 0.1 mg/dL | Urea (reference value 17-38) ([9]; 30 MBq group, week -1): 28 ± 3 mmol/L | Creatinine (reference value 0.1-0.5) [9, 14]: 0.2 ± 0.1 mg/dL | Urea (reference value 17-38) [9, 14]: 27 ± 5 mmol/L | urea levels above the reference limit ([9]; 30 MBq, beginning from week 2 after treatment): 39 to 52 mmol/L | creatinine levels above the reference limit ([9]; 30 MBq, beginning from week 4 after treatment): 0.6 to 0.8 mg/dL
